# From publication PMC6477682 (Journal of the American Chemical Society, 2018)
# Tests used:
# [1] = system: S. aureus; test: Photoinactivation; format: cell-based, Staphylococcus aureus; details: at 1 µM and 2 µM, with and without photoirradiation (Figure 4c)
# [2] = system: LOS- A. baumannii cells; test: Photoinactivation of LOS- A. baumannii; format: cell-based, Acinetobacter baumannii; details: at the same concentrations, with and without photoirradiation (Figure 5c)
# Procedure, shortened: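 AB5075-derived LOS− strain grown to OD600~0.7, washed, diluted in PBS (pH 7.4) to ~1×10^8 cfu/mL, incubated 15 min with eosin-conjugated peptide (2 µM) or controls. Half the suspension irradiated 15 min with blue light (120 W lamp, fluorescein filter, 20X objective); the other half kept dark. Plated on LB agar + 10 µg/mL polymyxin b, 24 h. Killing from colony counts vs untreated PBS control; mean of two trials.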
structure (smiles),measurement,setting,value
O=C1OC2(c3ccccc31)c1cc(Br)c(O)c(Br)c1Oc1c2cc(Br)c(O)c1Br [eosin],"S. aureus cell death, controls",[1],did not elicit cell death
same,"LOS- A. baumannii cell death, controls",[2],did not elicit A. baumannii cell death
